Columns and labels:
Trypanosoma cruzi [1] = assay: Antitrypanosomal activity against Trypanosoma cruzi Dm28c epimastigotes measured after 4 to 5 days by neubauer chamber method; type: functional
Procedure, shortened: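 Dm28c epimastigotes in LIT with 10% FBS, 1% hemin and gentamycin at 27 °C. Seeded at 10^6 cells/well and treated in triplicate for 4 days (table footnote: 5 days). Parasites counted in a Neubauer chamber against untreated wells as 100%. IC50 by nonlinear regression from at least five concentrations. Experiment repeated; only values with SD < 10% of mean kept.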

Trypanosoma cruzi [2] = assay: Antitrypanosomal activity against bloodstream trypomastigote stage of Trypanosoma cruzi Y infected in monkey LLC-MK2 cells measured after 24 hrs by neubauer chamber method; type: functional; details: LLC-MK2, in Primates
Procedure, shortened: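 Y strain trypomastigotes taken from LLC-MK2 culture supernatant and held in RPMI-1640 with 10% FBS. Seeded at 4×10^5 cells/well and treated in triplicate for 24 h at 37 °C, 5% CO2. Motile parasites counted in a Neubauer chamber against untreated wells. IC50 by nonlinear regression from at least seven concentrations. Experiment repeated; SD < 10% of mean required.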

[3] = Cytotoxicity against mouse J774A.1 cells after 24 to 72 hrs by MTT assay; type: cell-based, J774.A1; details: read-out: MNCC
Procedure, shortened: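 J774A.1 macrophages in DMEM with 10% heat-inactivated FBS at 37 °C, 5% CO2. Seeded at 1×10^5 cells/well, 24 h preincubation, then compounds at 1–100 µg/mL for 72 h (table footnote: viability at 24 h). MTT 2 h, formazan dissolved in DMSO, absorbance read at 570 nm. Highest non-cytotoxic concentration reported.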

[4] = Selectivity index, ratio of highest non-cytotoxic concentration for mouse J774A.1 cells to CC50 for bloodstream trypomastigote stage of Trypanosoma cruzi Y infected in monkey LLC-MK2 cells; type: toxicity, cell-based; details: read-out: Selectivity Index
Procedure, shortened: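 Selectivity index is the highest non-cytotoxic concentration in J774A.1 macrophages divided by the 50% value against Y strain trypomastigotes measured after 24 h.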

[5] = biological target: Cruzipain (Trypanosoma cruzi) (UniProt P25779); assay: Inhibition of Trypanosoma cruzi cruzain at 50 uM using Z-phe-Arg-aminomethylcoumarin as substrate pretreated for 10 mins measured for 5 mins by fluorometric method relative to control
Procedure, shortened: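 Cruzain at 0.5 nM in 0.1 M sodium acetate pH 5.5 with 0.1 mM β-mercaptoethanol and 0.01% Triton X-100. Compound screened at 50 µM after a 10-min preincubation with enzyme, then 2.5 µM Z-FR-AMC added. AMC fluorescence (ex 340/em 440 nm) followed for 5 min. Activity taken from initial rates relative to a DMSO control. Two independent experiments, each in triplicate.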

Trypanosoma cruzi [6] = assay: Induction of apoptosis in bloodstream trypomastigote stage of Trypanosoma cruzi Y infected in monkey LLC-MK2 cells assessed as necrotic cells at 4.4 uM measured after 24 hrs by Annexin-V-FITC/propidium iodide staining based flow cytometric method (reference value: 0.014%); type: functional
Trypanosoma cruzi [7] = assay: Potency index, ratio of benznidazole CC50 to compound CC50 for Trypanosoma cruzi Dm28c epimastigotes; type: functional
Trypanosoma cruzi [8] = assay: Induction of apoptosis in bloodstream trypomastigote stage of Trypanosoma cruzi Y infected in monkey LLC-MK2 cells assessed as late apoptotic cells at 2.2 uM measured after 24 hrs by Annexin-V-FITC/propidium iodide staining based flow cytometric method (reference value: 0.27%); type: functional
Trypanosoma cruzi [9] = assay: Induction of apoptosis in bloodstream trypomastigote stage of Trypanosoma cruzi Y infected in monkey LLC-MK2 cells assessed as early apoptotic cells at 2.2 uM measured after 24 hrs by Annexin-V-FITC/propidium iodide staining based flow cytometric method (reference value: 0.31%); type: functional
Trypanosoma cruzi [10] = assay: Induction of apoptosis in bloodstream trypomastigote stage of Trypanosoma cruzi Y infected in monkey LLC-MK2 cells assessed as late apoptotic cells at 4.4 uM measured after 24 hrs by Annexin-V-FITC/propidium iodide staining based flow cytometric method (reference value: 0.27%); type: functional
Trypanosoma cruzi [11] = assay: Induction of apoptosis in bloodstream trypomastigote stage of Trypanosoma cruzi Y infected in monkey LLC-MK2 cells assessed as necrotic cells at 2.2 uM measured after 24 hrs by Annexin-V-FITC/propidium iodide staining based flow cytometric method (reference value: 0.014%); type: functional
Trypanosoma cruzi [12] = assay: Induction of apoptosis in bloodstream trypomastigote stage of Trypanosoma cruzi Y infected in monkey LLC-MK2 cells assessed as early apoptotic cells at 4.4 uM measured after 24 hrs by Annexin-V-FITC/propidium iodide staining based flow cytometric method (reference value: 0.31%); type: functional
Trypanosoma cruzi [13] = assay: Potency index, ratio of benznidazole CC50 to compound CC50 for bloodstream trypomastigote stage of Trypanosoma cruzi Y infected in monkey LLC-MK2 cells; type: functional
Trypanosoma cruzi [14] = assay: Induction of apoptosis in bloodstream trypomastigote stage of Trypanosoma cruzi Y infected in monkey LLC-MK2 cells assessed as necrotic cells at 5 uM measured after 24 hrs by Annexin-V-FITC/propidium iodide staining based flow cytometric method (reference value: 0.014%); type: functional
Trypanosoma cruzi [15] = assay: Induction of apoptosis in bloodstream trypomastigote stage of Trypanosoma cruzi Y infected in monkey LLC-MK2 cells assessed as necrotic cells at 25 uM measured after 24 hrs by Annexin-V-FITC/propidium iodide staining based flow cytometric method (reference value: 0.014%); type: functional
Trypanosoma cruzi [16] = assay: Induction of apoptosis in bloodstream trypomastigote stage of Trypanosoma cruzi Y infected in monkey LLC-MK2 cells assessed as early apoptotic cells at 1.6 uM measured after 24 hrs by Annexin-V-FITC/propidium iodide staining based flow cytometric method (reference value: 0.31%); type: functional
Trypanosoma cruzi [17] = assay: Induction of apoptosis in bloodstream trypomastigote stage of Trypanosoma cruzi Y infected in monkey LLC-MK2 cells assessed as necrotic cells at 3.2 uM measured after 24 hrs by Annexin-V-FITC/propidium iodide staining based flow cytometric method (reference value: 0.014%); type: functional
Trypanosoma cruzi [18] = assay: Induction of apoptosis in bloodstream trypomastigote stage of Trypanosoma cruzi Y infected in monkey LLC-MK2 cells assessed as late apoptotic cells at 3.2 uM measured after 24 hrs by Annexin-V-FITC/propidium iodide staining based flow cytometric method (reference value: 0.27%); type: functional
Trypanosoma cruzi [19] = assay: Induction of apoptosis in bloodstream trypomastigote stage of Trypanosoma cruzi Y infected in monkey LLC-MK2 cells assessed as late apoptotic cells at 1.6 uM measured after 24 hrs by Annexin-V-FITC/propidium iodide staining based flow cytometric method (reference value: 0.27%); type: functional
Trypanosoma cruzi [20] = assay: Induction of apoptosis in bloodstream trypomastigote stage of Trypanosoma cruzi Y infected in monkey LLC-MK2 cells assessed as necrotic cells at 1.6 uM measured after 24 hrs by Annexin-V-FITC/propidium iodide staining based flow cytometric method (reference value: 0.014%); type: functional
Trypanosoma cruzi [21] = assay: Induction of apoptosis in bloodstream trypomastigote stage of Trypanosoma cruzi Y infected in monkey LLC-MK2 cells assessed as early apoptotic cells at 3.2 uM measured after 24 hrs by Annexin-V-FITC/propidium iodide staining based flow cytometric method (reference value: 0.31%); type: functional

Cruzipain (Trypanosoma cruzi), sequence (P25779 123-467 limits assumed): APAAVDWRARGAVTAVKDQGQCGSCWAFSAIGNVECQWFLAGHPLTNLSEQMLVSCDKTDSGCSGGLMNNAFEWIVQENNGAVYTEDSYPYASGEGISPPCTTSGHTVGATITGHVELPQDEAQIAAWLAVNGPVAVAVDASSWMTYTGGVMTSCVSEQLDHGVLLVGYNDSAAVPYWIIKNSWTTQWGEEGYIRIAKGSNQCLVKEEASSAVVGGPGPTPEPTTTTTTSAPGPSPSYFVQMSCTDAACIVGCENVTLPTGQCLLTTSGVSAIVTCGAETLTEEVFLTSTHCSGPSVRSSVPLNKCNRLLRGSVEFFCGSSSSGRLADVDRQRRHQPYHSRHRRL

Compound | CC50 (Trypanosoma cruzi [1]) | CC50 (Trypanosoma cruzi [2]) | MNTC [3] | selectivity ratio [4] | further results
C/C(=N\N=c1/sc(C)c(-c2ccccc2)n1-c1ccccc1)c1ccccn1 | 15.5 µM | 2.3 µM | 43 µM | 19 | –
C/C(=N\N=c1/scc(-c2ccc(Cl)cc2)n1C)c1ccccn1 | – | 4.5 µM | 20 µM | 4 | –
C/C(=N\N=c1/scc(-c2cccc([N+](=O)[O-])c2)n1-c1ccccc1)c1ccccn1 | 11 µM | 1.9 µM | 10 µM | 5 | –
C/C(=N\N=c1/scc(-c2ccc(Cl)cc2)n1-c1ccccc1)c1ccccn1 | 9.1 µM | 2 µM | 13 µM | 7 | –
C/C(=N\N=c1/sc(C)c(-c2ccccc2)n1C)c1ccccn1 | 6.2 µM | 2.7 µM | 97 µM | 36 | inhibition [5]: 73%
C/C(=N\N=c1/scc(-c2ccc([N+](=O)[O-])cc2)n1-c1ccccc1)c1ccccn1 | 87.4 µM | 3.1 µM | 23 µM | 7 | –
C/C(=N\N=c1/scc(-c2ccc(Br)cc2)n1C)c1ccccn1 | 3.2 µM | 2.2 µM | 33 µM | 15 | Activity (Trypanosoma cruzi [6]): 3.15%; Ratio (Trypanosoma cruzi [7]): 15; Activity (Trypanosoma cruzi [8]): 4%; Activity (Trypanosoma cruzi [9]): 38%; Activity (Trypanosoma cruzi [10]): 4.7%; Activity (Trypanosoma cruzi [11]): 3%; Activity (Trypanosoma cruzi [12]): 35%
C/C(=N\N=c1/scc(-c2ccccc2)n1C)c1ccccn1 | 56 µM | 4 µM | 4 µM | 1 | inhibition [5]: 70%
C/C(=N\N=c1/scc(-c2ccc(F)cc2)n1-c1ccccc1)c1ccccn1 | 3.1 µM | 3.9 µM | 35 µM | 9 | inhibition [5]: 58%
C/C(=N\N=c1/sc(C)c(-c2ccc(Br)cc2)n1-c1ccccc1)c1ccccn1 | 17.1 µM | 3.1 µM | 30 µM | 10 | –
C/C(=N\N=c1/scc(-c2ccc3ccccc3c2)n1-c1ccccc1)c1ccccn1 | 1.9 µM | 6.1 µM | 51 µM | 8 | –
COc1ccc(-c2cs/c(=N\N=C(/C)c3ccccn3)n2C)cc1 | 4.5 µM | 4.6 µM | 20 µM | 4 | –
C/C(=N\N=c1/scc(-c2ccc(Br)cc2)n1-c1ccccc1)c1ccccn1 | 6.3 µM | 1.8 µM | 10 µM | 6 | –
C/C(=N\N=c1/scc(-c2ccc(F)cc2)n1C)c1ccccn1 | 8.5 µM | 5.6 µM | 12 µM | 2 | –
C/C(=N\N=c1/scc(-c2ccccc2)n1-c1ccccc1)c1ccccn1 | 93.4 µM | 6.3 µM | 51 µM | 8 | –
C/C(=N\N=c1/scc(-c2cccc([N+](=O)[O-])c2)n1C)c1ccccn1 | 7.8 µM | 2.4 µM | 82 µM | 34 | Ratio (Trypanosoma cruzi [13]): 3
O=C(Cn1ccnc1[N+](=O)[O-])NCc1ccccc1 [BENZNIDAZOLE] | 48.8 µM | 6.2 µM | 44.7 µM | 7.2 | Activity (Trypanosoma cruzi [14]): 4.2%; Activity (Trypanosoma cruzi [15]): 56.4%
C/C(=N\N=c1/sc(C)c(-c2ccc(Br)cc2)n1C)c1ccccn1 | 2.9 µM | 3.4 µM | 68 µM | 20 | –
C/C(=N\N=c1/scc(-c2ccc(Cl)c(Cl)c2)n1-c1ccccc1)c1ccccn1 | 13.9 µM | 1.9 µM | 8 µM | 4 | –
C/C(=N\N=c1/scc(-c2ccc([N+](=O)[O-])cc2)n1C)c1ccccn1 | 13.7 µM | 7 µM | 36 µM | 5 | –
C/C(=N\N=c1/scc(-c2ccc(Cl)c(Cl)c2)n1C)c1ccccn1 | 6.9 µM | 2.3 µM | 11 µM | 5 | Ratio (Trypanosoma cruzi [13]): 3; Ratio (Trypanosoma cruzi [7]): 7
CNC(=S)N/N=C(\C)c1ccccn1 | – | 8.8 µM | 22 µM | 2.5 | –
C/C(=N\N=c1/scc(-c2ccc3ccccc3c2)n1C)c1ccccn1 | 8.2 µM | 3 µM | 30 µM | 10 | –
C/C(=N\N=c1/scc(-c2ccc(-c3ccccc3)cc2)n1-c1ccccc1)c1ccccn1 | 47.3 µM | 2 µM | 7 µM | 4 | –
C/C(=N\N=c1/scc(-c2ccc(Cl)cc2Cl)n1C)c1ccccn1 | 31.6 µM | 13 µM | 14 µM | 1 | –
C/C(=N\N=c1/scc(-c2ccc(Cl)cc2Cl)n1-c1ccccc1)c1ccccn1 | 2.7 µM | 1.6 µM | 81 µM | 50 to 51 | Activity (Trypanosoma cruzi [16]): 39.5%; Activity (Trypanosoma cruzi [17]): 3.2%; Ratio (Trypanosoma cruzi [13]): 4 - 5; Ratio (Trypanosoma cruzi [7]): 18; Activity (Trypanosoma cruzi [18]): 4.3%; Activity (Trypanosoma cruzi [19]): 4%; Activity (Trypanosoma cruzi [20]): 2.9%; Activity (Trypanosoma cruzi [21]): 39.4%
C/C(=N\N=c1/scc(-c2ccc(-c3ccccc3)cc2)n1C)c1ccccn1 | 66.6 µM | 2.2 µM | 6 µM | 3 | –
